In the library only some 3% were active in any assay of this set; here they are far more common.
Tn6 DDE FP: disrupts Tn6 cyclic peptide binding to fibrin D-Dimer-E complex | P02675 | Fibrin DD(E) TRITC-Tn6 fluorescence polarization displacement | inhibition, % at 8.3 µM | 0.21% of 370,000 active;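 active = inhibition above a per-campaign cutoff: mean of compounds within control limits plus 3 SD, cut at about 15% in these data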
PLCg1 inh: inhibitors of human phospholipase C gamma1; inhibition, % at 12.2 µM; AID 720700; P19174; purified PLC-gamma1, fluorogenic substrate, fluorescence; 0.84% of 370,000 active; in the data active = inhibition above about 9.5%
KLK7 zymogen act: activators of human kallikrein-7 zymogen; purified proKLK7, EDANS-DABCYL substrate fluorescence; 100% is mature enzyme control, 0% vehicle; activation, % at 7 µM; 0.9% of 370,000 active; P49862;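 active = activation above the mean of all tested compounds plus 3 SD, computed per campaign excluding outliers beyond control limits, cut at about 13% in these data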
DDE Tn7 FP inh: DD(E)-Tn7 binding inhibition, primary FP screen. 0.13% of 370,000 active. AID 720508. inhibition, % at 8.3 µM. FP displacement of FITC-Tn7 peptide from fibrin DD(E); 0% = median of compound wells per plate. P02675;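 active = inhibition above the mean of compounds falling within the control limits plus 3 SD of them, cut at about 14% in these data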
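Assay system: Fibrin-DD(E) protein isolated from polymerized human fibrin clots; read-out basis: percent inhibition; medium: Tris/NaCl/CaCl2 buffer, pH 7.8; signal: FP measurement; incubation: 10 min plus 3 h, room temperature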
PLCb3 inh: inhibitors of human phospholipase C beta3. Q01970. Purified PLC-beta3, fluorogenic substrate, fluorescence. inhibition, % at 12.2 µM. 0.18% of 370,000 active; in the data active = inhibition above about 11%
NRP1-CendR mod: NRP-1/CendR interaction modulation; AID 602438; FAM-RPARPAR peptide binding to NRP-1, fluorescence polarization; 0.85% of 360,000 active; O14786; inhibition, % at 25 µM;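 active = inhibition or corrected inhibition above about 18%, plus a signal ratio from 0.5 to 1.5, limit read from the data, passing the limit was not always enough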
Target sequence (O14786 whole entry, looked up): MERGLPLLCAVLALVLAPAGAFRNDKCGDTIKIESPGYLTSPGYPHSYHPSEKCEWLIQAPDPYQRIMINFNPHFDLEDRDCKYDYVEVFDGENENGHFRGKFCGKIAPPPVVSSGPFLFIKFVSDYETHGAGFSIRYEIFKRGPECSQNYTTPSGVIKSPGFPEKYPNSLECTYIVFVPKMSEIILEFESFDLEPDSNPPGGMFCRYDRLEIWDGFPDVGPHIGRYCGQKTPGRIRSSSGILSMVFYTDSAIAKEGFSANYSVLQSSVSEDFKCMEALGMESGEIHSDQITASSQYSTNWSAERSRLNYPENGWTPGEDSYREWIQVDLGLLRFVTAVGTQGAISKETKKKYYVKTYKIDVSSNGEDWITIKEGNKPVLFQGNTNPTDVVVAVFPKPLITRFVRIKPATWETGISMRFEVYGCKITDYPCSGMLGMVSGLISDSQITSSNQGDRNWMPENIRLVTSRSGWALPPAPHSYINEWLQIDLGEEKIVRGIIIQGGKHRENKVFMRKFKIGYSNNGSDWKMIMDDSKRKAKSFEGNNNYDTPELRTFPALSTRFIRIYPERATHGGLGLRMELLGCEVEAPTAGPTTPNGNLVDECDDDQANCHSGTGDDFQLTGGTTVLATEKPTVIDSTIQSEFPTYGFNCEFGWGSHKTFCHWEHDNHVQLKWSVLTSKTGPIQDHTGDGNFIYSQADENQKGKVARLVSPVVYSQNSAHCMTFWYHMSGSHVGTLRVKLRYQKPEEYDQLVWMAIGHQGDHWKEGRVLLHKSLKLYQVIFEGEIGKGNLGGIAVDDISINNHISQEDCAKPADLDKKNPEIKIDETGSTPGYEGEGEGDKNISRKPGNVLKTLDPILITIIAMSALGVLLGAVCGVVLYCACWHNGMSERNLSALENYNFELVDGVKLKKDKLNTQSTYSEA
Numbers stand for hits.

Results for O=C(c1ccccc1I)N1CCC(Oc2cccnc2)CC1 ?
Tn6 DDE FP: inactive; PLCg1 inh: inactive; KLK7 zymogen act: inactive; DDE Tn7 FP inh: inactive; PLCb3 inh: inactive

How did CC(C)CC(C(=O)Oc1ccc2c3c(c(=O)oc2c1)CCC3)N1C(=O)c2ccccc2C1=O (stereo unspecified) do in these assays?
Tn6 DDE FP: inactive; PLCg1 inh: inactive; KLK7 zymogen act: inactive; DDE Tn7 FP inh: inactive; PLCb3 inh: inactive; NRP1-CendR mod: inactive

How did CCOC(=O)c1cc(CC)sc1NC(=O)Cc1ccsc1 do in these assays?
Tn6 DDE FP: inactive; PLCg1 inh: inactive; KLK7 zymogen act: inactive; DDE Tn7 FP inh: inactive; PLCb3 inh: inactive; NRP1-CendR mod: 22.3

What do the screens show for `c1ccc(Cn2ccc3ccc(-c4ccc5ccn(Cc6cccc(-c7cccs7)c6)c5c4)cc32)cc1`?
Tn6 DDE FP: inactive; PLCg1 inh: inactive; KLK7 zymogen act: inactive; DDE Tn7 FP inh: inactive; PLCb3 inh: inactive

What do the screens show for `CC1=CC(C)(C)[N+](C)(C)c2ccc(C)cc21`?
Tn6 DDE FP: inactive; PLCg1 inh: inactive; KLK7 zymogen act: inactive; DDE Tn7 FP inh: inactive; PLCb3 inh: inactive; NRP1-CendR mod: 38

How did CC(C)(C)OC(=O)N(CCc1ccccc1)Cc1cccc(OCc2cccc(NC(=O)c3ccccc3)c2)c1 do in these assays?
Tn6 DDE FP: inactive; PLCg1 inh: 9.9; KLK7 zymogen act: inactive; DDE Tn7 FP inh: inactive; PLCb3 inh: inactive; NRP1-CendR mod: inactive

How did Cc1cc(NC(=O)CN(C)CC(=O)Nc2ccc(Cl)cc2)no1 do in these assays?
Tn6 DDE FP: inactive; PLCg1 inh: inactive; KLK7 zymogen act: inactive; DDE Tn7 FP inh: inactive; PLCb3 inh: inactive; NRP1-CendR mod: 19

How did Cn1nnnc1SCC(=O)c1ccco1 do in these assays?
Tn6 DDE FP: inactive; PLCg1 inh: inactive; KLK7 zymogen act: inactive; DDE Tn7 FP inh: inactive; PLCb3 inh: inactive; NRP1-CendR mod: 18.7

Results for COc1ccc(Cl)cc1C(=O)OCC(=O)N(CC(C)C)c1c(N)n(Cc2ccccc2)c(=O)[nH]c1=O ?
Tn6 DDE FP: inactive; PLCg1 inh: inactive; KLK7 zymogen act: inactive; DDE Tn7 FP inh: inactive; PLCb3 inh: inactive; NRP1-CendR mod: inactive

What do the screens show for `COc1ccc(NC(=O)COC(=O)c2ccc(S(=O)(=O)N3CC(C)CC(C)C3)cc2)cc1OC` (stereo unspecified)?
Tn6 DDE FP: inactive; PLCg1 inh: inactive; KLK7 zymogen act: inactive; DDE Tn7 FP inh: inactive; PLCb3 inh: inactive; NRP1-CendR mod: inactive

How did CCOc1ccc(NC(=O)C2CC3CCC2C3)cc1 (stereo unspecified) do in these assays?
Tn6 DDE FP: inactive; PLCg1 inh: inactive; KLK7 zymogen act: inactive; DDE Tn7 FP inh: inactive; PLCb3 inh: inactive; NRP1-CendR mod: 28

How did CCCCc1cn([C@@H](CCCCN)C(=O)N2CCNCC2)nn1 do in these assays?
Tn6 DDE FP: inactive; PLCg1 inh: inactive; KLK7 zymogen act: inactive; DDE Tn7 FP inh: inactive; PLCb3 inh: inactive; NRP1-CendR mod: 22

How did CN(CC(=O)NNC(=O)c1cccnc1)S(=O)(=O)c1cc(Cl)ccc1Cl do in these assays?
Tn6 DDE FP: inactive; PLCg1 inh: inactive; KLK7 zymogen act: inactive; DDE Tn7 FP inh: inactive; PLCb3 inh: inactive; NRP1-CendR mod: 40

What do the screens show for `CCOC(=O)[C@]12CCCCC/C=C\1N(CCc1ccc(Cl)cc1)C(=O)[C@H]2CC(=O)NCCCCc1ccccc1`?
Tn6 DDE FP: inactive; PLCg1 inh: inactive; KLK7 zymogen act: inactive; DDE Tn7 FP inh: inactive; PLCb3 inh: inactive

How did O=C(Cc1ccccc1)NC1CCCCN(Cc2ccc(Cl)cc2)C1=O (stereo unspecified) do in these assays?
Tn6 DDE FP: inactive; PLCg1 inh: inactive; KLK7 zymogen act: inactive; DDE Tn7 FP inh: inactive; PLCb3 inh: inactive

What do the screens show for `Cn1c(=O)c2cc(S(=O)(=O)N3CCN(Cc4ccccc4)CC3)ccc2n(C)c1=O`?
Tn6 DDE FP: inactive; PLCg1 inh: inactive; KLK7 zymogen act: inactive; DDE Tn7 FP inh: inactive; PLCb3 inh: inactive

How did Cc1csc(SCC(=O)Nc2cccc(S(=O)(=O)N3CCCC3)c2)n1 do in these assays?
Tn6 DDE FP: inactive; PLCg1 inh: inactive; KLK7 zymogen act: inactive; DDE Tn7 FP inh: inactive; PLCb3 inh: inactive; NRP1-CendR mod: 26

Results for CN(C)CCCNC(=O)CC1C[C@H](C(=O)N2CCCCC2)[C@@]2(CCc3ccccc3)c3[nH]c4ccccc4c3CCN2C1=O (stereo partly specified) ?
Tn6 DDE FP: inactive; PLCg1 inh: inactive; KLK7 zymogen act: inactive; DDE Tn7 FP inh: inactive; PLCb3 inh: inactive; NRP1-CendR mod: inactive

Results for COC(=O)[C@]12C[C@H](CC(=O)N3CCN(C(=O)c4ccco4)CC3)C(=O)N(Cc3ccccc3)C1=C[C@H](C(C)(C)C)O[C@@H]2C ?
Tn6 DDE FP: inactive; PLCg1 inh: inactive; KLK7 zymogen act: inactive; DDE Tn7 FP inh: inactive; PLCb3 inh: inactive

Results for O=C(Cn1cnc2ccccc2c1=O)N/N=C/c1ccc(Br)cc1 ?
Tn6 DDE FP: inactive; PLCg1 inh: inactive; KLK7 zymogen act: inactive; DDE Tn7 FP inh: inactive; PLCb3 inh: inactive; NRP1-CendR mod: 23

Results for Cn1nc(C(=O)NCC(c2cccs2)N2CCOCC2)c2ccccc2c1=O (stereo unspecified) ?
Tn6 DDE FP: inactive; PLCg1 inh: inactive; KLK7 zymogen act: inactive; DDE Tn7 FP inh: inactive; PLCb3 inh: inactive; NRP1-CendR mod: 27.0

What do the screens show for `CCOC(=O)CC[C@@]1(C(=O)OCC)C[C@@H](CC(=O)NCCCN2CCCC2=O)C(=O)N2CCCC=C21`?
Tn6 DDE FP: inactive; PLCg1 inh: inactive; KLK7 zymogen act: inactive; DDE Tn7 FP inh: inactive; PLCb3 inh: inactive

Results for Cc1ccc(S(=O)(=O)n2nc(-c3cccnc3)nc2N)cc1 ?
Tn6 DDE FP: inactive; PLCg1 inh: inactive; KLK7 zymogen act: inactive; DDE Tn7 FP inh: inactive; PLCb3 inh: inactive; NRP1-CendR mod: inactive

Results for NS(=O)(=O)c1cc(C(=O)NNC(=O)c2ccc3c(c2)OCO3)ccc1Cl ?
Tn6 DDE FP: inactive; PLCg1 inh: inactive; KLK7 zymogen act: inactive; DDE Tn7 FP inh: inactive; PLCb3 inh: inactive; NRP1-CendR mod: 28

Results for O=C(Cn1ccc(NC(=O)OCc2ccccc2)nc1=O)NCc1ccc2[nH]ccc2c1 ?
Tn6 DDE FP: inactive; PLCg1 inh: inactive; KLK7 zymogen act: inactive; DDE Tn7 FP inh: inactive; PLCb3 inh: inactive; NRP1-CendR mod: 24

Results for O=C(NCCN1CCC(Cc2ccccc2)CC1)C1CCCN(S(=O)(=O)c2ccccc2)C1 (stereo unspecified) ?
Tn6 DDE FP: inactive; PLCg1 inh: inactive; KLK7 zymogen act: inactive; DDE Tn7 FP inh: inactive; PLCb3 inh: inactive

How did CCCOC(=O)c1ccc(OCC(O)CN2CCN(C(=O)c3ccccc3)CC2)cc1 (stereo unspecified) do in these assays?
Tn6 DDE FP: inactive; PLCg1 inh: inactive; KLK7 zymogen act: inactive; DDE Tn7 FP inh: inactive; PLCb3 inh: inactive; NRP1-CendR mod: inactive

Results for NS(=O)(=O)c1ccc(CCNC(=O)CSc2ccc(Cl)cc2Cl)cc1 ?
Tn6 DDE FP: inactive; PLCg1 inh: inactive; KLK7 zymogen act: inactive; DDE Tn7 FP inh: inactive; PLCb3 inh: inactive; NRP1-CendR mod: inactive
